Test results from PMC7931394 (ACS Omega, 2021).
Peptide text beside a SMILES is read from it.

Key:
Type in all cases: physicochemical
[1] = Turbidity measurement of temperature-dependent coacervation
Outline: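 Peptides were dissolved in pure water at various concentrations. Turbidity at 400 nm was followed while the temperature was raised or lowered at 0.5 °C/min starting from 5 °C. Each concentration was run at least three times. Tt was taken as the temperature at which turbidity reached half its maximum.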

[2] = Logarithmic fit of Tt against molar peptide concentration; conditions: pure water
Outline: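 Tt for each peptide was obtained by turbidity at 400 nm in pure water at several concentrations, measured at least three times per concentration. Tt was plotted against the logarithm of molar peptide concentration and fitted as a logarithmic function. C37 was obtained by logarithmic extrapolation to Tt = 37 °C. The concentration needed at 50 °C was computed from formula (1).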

[3] = Scanning electron microscopy of aggregates; conditions: 0.10 mg/mL aqueous solution incubated at 50 °C for 3 h (Figure S6)
Outline: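 Peptide in water at 0.1 mg/mL was incubated at 50 °C for 3 h, dropped on a cover glass and air-dried at 50 °C. The residue was rinsed gently three times with distilled water and air-dried again. Samples were platinum sputter-coated (5 nm) and imaged at 5.00 kV at 500× and 2000× magnification.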

coacervation (turbidity change on heating) ([1]; peptide 20–50 mg/mL in pure water, turbidity at 400 nm (Figure S2)) | peptide concentration at which coacervation is exhibited / required ([1]; pure water, turbidity at 400 nm, 0.5 °C/min from 5 °C) | concentration required to show coacervation at 50 °C ([2]; calculated with formula (1)) | C37 (peptide concentration to attain Tt at 37 °C) ([2]; logarithmic extrapolation of the Tt vs peptide concentration graph) | morphology by SEM [3] | Compound
no coacervation |  |  |  |  | CC(C)[C@H](NC(=O)CNC(=O)[C@@H]1CCCN1C(=O)[C@H](Cc1ccccc1)NC(=O)CNC(=O)[C@@H](NC(=O)CNC(=O)[C@@H]1CCCN1C(=O)[C@H](Cc1ccccc1)NC(=O)CNC(=O)[C@@H](NC(=O)CNC(=O)[C@@H]1CCCN1C(=O)[C@@H](N)Cc1ccccc1)C(C)C)C(C)C)C(=O)NCC(N)=O [F3, H-(FPGVG)3-NH2] (H-FPGVGFPGVGFPGVG-NH2)
 | at least 20 mg/mL | at least 8.09 mM | 11.7 mM | spherical structures were not formed | CC(C)[C@H](NC(=O)CNC(=O)[C@@H]1CCCN1C(=O)[C@H](Cc1ccccc1)NC(=O)CNC(=O)[C@@H](NC(=O)CNC(=O)[C@@H]1CCCN1C(=O)[C@H](Cc1ccccc1)NC(=O)CNC(=O)[C@@H](NC(=O)CNC(=O)[C@@H]1CCCN1C(=O)[C@H](Cc1ccccc1)NC(=O)CNC(=O)[C@@H](NC(=O)CNC(=O)[C@@H]1CCCN1C(=O)[C@H](Cc1ccccc1)NC(=O)CNC(=O)[C@@H](NC(=O)CNC(=O)[C@@H]1CCCN1C(=O)[C@@H](N)Cc1ccccc1)C(C)C)C(C)C)C(C)C)C(C)C)C(=O)NCC(N)=O [F5, H-(FPGVG)5-NH2] (H-FPGVGFPGVGFPGVGFPGVGFPGVG-NH2)
